Molecular target: T1, Thyroid hormone receptor alpha (Homo sapiens, UniProt P10827)
T1 sequence (P10827 whole entry): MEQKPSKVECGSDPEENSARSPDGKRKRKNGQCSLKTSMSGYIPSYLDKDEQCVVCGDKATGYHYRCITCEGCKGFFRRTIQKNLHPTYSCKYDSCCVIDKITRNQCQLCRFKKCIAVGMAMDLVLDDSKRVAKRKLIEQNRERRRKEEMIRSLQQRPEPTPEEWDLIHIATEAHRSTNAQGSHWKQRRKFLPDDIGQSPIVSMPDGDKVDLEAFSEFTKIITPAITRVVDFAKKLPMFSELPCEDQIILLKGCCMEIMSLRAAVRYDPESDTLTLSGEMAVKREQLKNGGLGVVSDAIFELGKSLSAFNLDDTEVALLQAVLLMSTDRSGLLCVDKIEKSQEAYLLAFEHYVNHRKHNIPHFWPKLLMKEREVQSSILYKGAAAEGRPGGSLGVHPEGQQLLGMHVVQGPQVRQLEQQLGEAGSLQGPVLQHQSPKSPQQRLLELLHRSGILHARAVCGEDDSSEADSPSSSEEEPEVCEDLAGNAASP
Assay: Inhibitory activity expressed as concentration required to inhibit the binding of [125I]T3 to human thyroid hormone-alpha; call rule not given here
Procedure, shortened: (§1)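 hTHR from nuclear extracts of baculovirus-infected sf-9 cells, 20 pM final, with [125I]T3 at 200 pM final. Compounds serially diluted in DMSO. Buffer: 400 mM KCl, K phosphate, 1 mM MgCl2, 0.5 mM EDTA, 8.7% glycerol, 6 mM monothioglycerol, 0.5% reticulocyte lysate; 18–20 h, 4 °C. Bound and free separated on Sephadex G-25, gamma-counted. IC50 from competition curve, second of two titrations.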

IC50 [µM] | Compound
39 | N=C(c1ccccn1)N(N)S(=O)(=O)c1cc(Cl)c(Oc2ccc([N+](=O)[O-])cc2Cl)c(Cl)c1
18.1 | O=C(Nc1ccc(Cc2ccc(NC(=O)c3cccc([N+](=O)[O-])c3)cc2)cc1)c1cccc([N+](=O)[O-])c1
69 | Cn1c(Cc2nn(C)c(=O)c3ccccc23)ccc1SCC(=O)c1ccc(Cl)cc1Cl
1.8 | N=C(CCl)N(N)S(=O)(=O)c1cc(Cl)c(Oc2ccc([N+](=O)[O-])cc2Cl)c(Cl)c1
0.93 | [NH-]C(c1cc(Cl)cc(Cl)c1)=[N+](N)S(=O)(=O)c1cc(Cl)c(Oc2ccc([N+](=O)[O-])cc2Cl)c(Cl)c1

Molecular target: T1, Thyroid hormone receptor alpha
Assay: Inhibitory activity expressed as concentration required to inhibit the binding of [125I]T3 to human thyroid hormone-alpha; NA =Inactive
Procedure, shortened: as §1

IC50 | Compound
Not Active | Cn1c(Cc2nn(C)c(=O)c3ccccc23)ccc1SCc1ccc(Cl)cc1Cl
Not Active | N=C(c1cccnc1)N(N)S(=O)(=O)c1cc(Cl)c(Oc2ccc([N+](=O)[O-])cc2Cl)c(Cl)c1
Not Active | N=C(c1ccc(Cl)cc1)N(N)S(=O)(=O)c1cc(Cl)c(Oc2ccc([N+](=O)[O-])cc2Cl)c(Cl)c1
Not Active | N=C(c1ccc(Cl)cc1)N(N)S(=O)(=O)c1cc(Cl)c(Oc2ccc([N+](=O)[O-])cc2)c(Cl)c1

Source: ChEMBL document CHEMBL1131011, “Pharmacophores incorporating numerous excluded volumes defined by X-ray crystallographic structure in three-dimensional database searching: application to the thyroid hormone receptor” (J Med Chem, 1998)
